pIC50: −log10 of the molar value. The source made the active and inactive calls. No cut-off for these calls is given here.
Legend:
[1] = target: T1, Rap guanine nucleotide exchange factor 3 (Homo sapiens) (UniProt O95398); assay: Inhibition of recombinant human GST-tagged EPAC1 (149 to 881 residues) expressed in Escherichia coli Rosetta 2(DE3) assessed as reduction in guanine nucleotide exchange activity at 10 uM using BODIPY-labeled GDP loaded Rap1A by fluorescence assay relative to control
T1 sequence (whole entry): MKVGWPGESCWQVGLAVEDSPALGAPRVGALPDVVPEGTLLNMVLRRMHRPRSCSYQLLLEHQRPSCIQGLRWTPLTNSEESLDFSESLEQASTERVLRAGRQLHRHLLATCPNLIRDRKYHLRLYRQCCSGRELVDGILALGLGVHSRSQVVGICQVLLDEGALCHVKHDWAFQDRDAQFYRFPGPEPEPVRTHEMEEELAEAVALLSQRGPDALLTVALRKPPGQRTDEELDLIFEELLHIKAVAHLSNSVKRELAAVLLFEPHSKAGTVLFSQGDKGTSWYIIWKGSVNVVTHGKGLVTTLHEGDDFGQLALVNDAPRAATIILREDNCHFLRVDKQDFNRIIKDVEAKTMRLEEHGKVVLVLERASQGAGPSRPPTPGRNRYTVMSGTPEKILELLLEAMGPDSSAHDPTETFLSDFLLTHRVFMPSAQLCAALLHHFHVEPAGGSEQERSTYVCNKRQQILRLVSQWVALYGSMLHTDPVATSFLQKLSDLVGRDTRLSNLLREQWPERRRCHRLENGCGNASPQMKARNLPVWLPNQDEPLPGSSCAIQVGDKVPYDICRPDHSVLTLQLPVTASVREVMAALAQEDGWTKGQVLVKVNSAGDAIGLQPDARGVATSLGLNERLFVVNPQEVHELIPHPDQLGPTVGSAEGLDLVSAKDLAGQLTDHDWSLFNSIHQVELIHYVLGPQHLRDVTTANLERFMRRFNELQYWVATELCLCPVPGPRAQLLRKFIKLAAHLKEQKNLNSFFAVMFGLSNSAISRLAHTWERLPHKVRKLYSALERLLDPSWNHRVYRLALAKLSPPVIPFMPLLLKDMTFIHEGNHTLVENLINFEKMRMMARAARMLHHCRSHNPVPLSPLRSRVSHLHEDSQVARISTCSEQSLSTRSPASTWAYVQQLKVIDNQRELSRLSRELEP
Procedure, shortened: (§1)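 EPAC1 was stimulated with the analog present at 10 or 50 μM. Activity was then measured as guanine nucleotide exchange factor activity toward Rap1 in a BODIPY-GDP-based assay, used as a screen.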

[2] = target: T1, Rap guanine nucleotide exchange factor 3 (Homo sapiens); assay: Inhibition of recombinant human GST-tagged EPAC1 (149 to 881 residues) expressed in Escherichia coli Rosetta 2(DE3) assessed as reduction in guanine nucleotide exchange activity at 50 uM using BODIPY-labeled GDP loaded Rap1A by fluorescence assay relative to control; procedure, shortened: as §1
[3] = target: Rap guanine nucleotide exchange factor 4 (Homo sapiens, UniProt Q8WZA2); assay: Inhibition of recombinant human GST-tagged EPAC2 expressed in Escherichia coli Rosetta 2(DE3) assessed as reduction in guanine nucleotide exchange activity using BODIPY-labeled GDP loaded Rap1A by fluorescence assay
[4] = target: T2, Rap guanine nucleotide exchange factor 3 (Homo sapiens, UniProt O95398); assay: Inhibition of recombinant human GST-tagged EPAC1 (149 to 881 residues) expressed in Escherichia coli Rosetta 2(DE3) assessed as reduction in guanine nucleotide exchange activity using BODIPY-labeled GDP loaded Rap1A by fluorescence assay
T2 sequence (O95398 whole entry): T1 sequence (whole entry)

Chain of Rap guanine nucleotide exchange factor 4 (Q8WZA2 whole entry, the tested form may be a part): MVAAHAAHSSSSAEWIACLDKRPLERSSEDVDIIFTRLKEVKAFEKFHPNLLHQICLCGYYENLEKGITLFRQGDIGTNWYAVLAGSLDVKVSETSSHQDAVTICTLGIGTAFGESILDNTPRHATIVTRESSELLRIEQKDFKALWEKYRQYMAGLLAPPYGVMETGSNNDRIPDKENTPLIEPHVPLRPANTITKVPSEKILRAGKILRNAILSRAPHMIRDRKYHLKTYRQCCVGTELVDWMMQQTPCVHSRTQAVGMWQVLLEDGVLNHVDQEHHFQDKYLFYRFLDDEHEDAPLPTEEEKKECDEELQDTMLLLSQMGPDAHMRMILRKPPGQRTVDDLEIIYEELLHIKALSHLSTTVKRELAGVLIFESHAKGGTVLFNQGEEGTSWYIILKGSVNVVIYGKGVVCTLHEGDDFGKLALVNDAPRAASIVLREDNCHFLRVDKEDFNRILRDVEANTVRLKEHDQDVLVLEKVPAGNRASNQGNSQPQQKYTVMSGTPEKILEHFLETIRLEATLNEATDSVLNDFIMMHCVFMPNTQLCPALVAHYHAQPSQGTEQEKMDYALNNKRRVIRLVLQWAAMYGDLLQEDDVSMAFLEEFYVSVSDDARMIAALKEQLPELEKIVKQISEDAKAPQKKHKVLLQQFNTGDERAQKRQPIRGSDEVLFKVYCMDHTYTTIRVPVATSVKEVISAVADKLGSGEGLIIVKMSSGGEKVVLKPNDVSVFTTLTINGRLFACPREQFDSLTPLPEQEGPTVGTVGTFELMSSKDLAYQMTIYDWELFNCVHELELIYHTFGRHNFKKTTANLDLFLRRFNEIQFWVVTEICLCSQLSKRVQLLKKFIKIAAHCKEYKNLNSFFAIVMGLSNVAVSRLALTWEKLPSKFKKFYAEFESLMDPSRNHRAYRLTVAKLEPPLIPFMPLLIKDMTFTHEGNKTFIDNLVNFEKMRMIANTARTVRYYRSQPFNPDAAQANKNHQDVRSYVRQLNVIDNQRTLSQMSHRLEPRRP

Row | inhibition [1] | inhibition [2] [%] | pIC50 [3] | pIC50 [4] | Structure (SMILES)
1 | 23.6% | 46 | – | – | CC1CCc2c(Br)c(F)c(Br)c(Br)c2N1C=O (centres undefined)
2 | – | – | 4.65 | 5.48 | C[C@@H]1CCc2c(cc(Br)c(F)c2Br)N1C=O
3 | 58.1% | 88.3 | – | – | CC1CCc2c(cc(Br)c(F)c2Br)N1C=O (centres undefined)
4 | 15.8% | 42 | – | – | CC1CCc2c(ccc(F)c2Br)N1C=O (centres undefined)
5 | – | – | 4.77 | 4.50 | C[C@H]1CCc2c(cc(Br)c(F)c2Br)N1C=O
6 | – | – | – | 4.75 | C[C@@H]1CCc2c(cc(Br)c(F)c2Br)N1C=S
7 | Active | – | – | – | C[C@@H]1CCc2cc(F)ccc2N1C=O
8 | Active | – | – | – | C[C@@H]1CCc2c(ccc(F)c2Br)N1C=O
9 | Active | – | – | – | C[C@H]1CCc2c(ccc(F)c2Br)N1C=O
10 | Active | – | – | – | C[C@H]1CCc2c(cc(Br)c(F)c2Br)N1
11 | – | – | – | < 4.00 | C[C@H]1CCc2c(cc(Br)c(F)c2Br)N1C=S
12 | Active | – | – | – | C[C@@H]1CCc2c(cc(Br)c(F)c2Br)N1
13 | 8.7% | 26.2 | – | – | CC(=O)N1c2cc(Br)c(F)c(Br)c2CCC1C (centres undefined)
14 | 5.3% | 5 | – | – | CC1CCc2cc(F)ccc2N1C=O (centres undefined)
15 | Active | – | – | – | C[C@H]1CCc2cc(F)ccc2N1C=O
16 | 40.8% | 74.1 | – | – | CC1CCc2c(cc(Br)c(F)c2Br)N1 (centres undefined)
